# Measured values gathered from unrelated publications.
# Target: Delta-type opioid receptor (OPRD1, Homo sapiens, UniProt P41143)
# Observed: ligand displacement
# Tested at: 10 µM
Structure (SMILES),assay,inhibition
CCCNc1nc2ccccc2n1Cc1ccc(Cl)cc1,,-5.69%
Cc1cc(-c2nc(CN3CCNCC3)no2)cc2c1C(=O)N(Cc1ccc(OC(F)(F)F)cc1)C2,radioligand,45%
O=C1N=C(N2CCCCN2)S/C1=C\c1ccc(F)cc1O,radioligand,13%
CCN(Cc1ccccc1C(F)(F)F)C(=O)C1CCN(S(=O)(=O)c2ccc3[nH]ncc3c2)CC1,radioligand,6%
COc1cc(NC(C)=O)c(Cl)cc1C(=O)Nc1nccs1,,20.9%
CCN(CC)c1ccc(C2Nc3ccc(C(=O)c4ccccc4)cc3NC3=C2C(=O)CC(C)(C)C3)cc1 (centres unmarked),radioligand,12%
N#Cc1cc(Cn2c(N3CCCC3)nc3ccccc32)ccc1F,,-11.4%
O=C(c1ccc(Cl)cc1)N(Cc1ccccc1)C1CCCCC1,,33.4%
